# Screens (PubChem)
# Rows were chosen to be rich in hits. Some 1.8% of all compounds tested hit in one or more screens of this group.
# CHRM4 agonist – CHRM4 agonism in calcium assay; P08173; CHO-K1 hM4/Gqi5, Fluo-8 calcium fluorescence; vehicle 0%, full acetylcholine response 100%; activation, % at 3 µM; actives 0.14% (n = 360,000); AID 624127;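 active = activation above the run mean over all test wells plus 3 SD, cut at about 32% in these data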;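 also: peak over basal fluorescence ratio per well then scaled between controls; 0% = DMSO wells and 100% = acetylcholine at EC100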
# M5 antag – blocks acetylcholine activation of human M5 receptor. P08912. CHO-hM5 cells, Fluo-8 calcium fluorescence, ACh EC80. inhibition, % at 3 µM. actives 0.59% (n = 360,000). AID 624040;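 active = inhibition above a per-plate cutoff, the mean of that plate's test compounds plus 3 SD, cut at about 27% in these data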;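 also: 0% = acetylcholine EC80 with DMSO and 100% = DMSO without agonist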
# Target sequence (P08912 whole entry, looked up): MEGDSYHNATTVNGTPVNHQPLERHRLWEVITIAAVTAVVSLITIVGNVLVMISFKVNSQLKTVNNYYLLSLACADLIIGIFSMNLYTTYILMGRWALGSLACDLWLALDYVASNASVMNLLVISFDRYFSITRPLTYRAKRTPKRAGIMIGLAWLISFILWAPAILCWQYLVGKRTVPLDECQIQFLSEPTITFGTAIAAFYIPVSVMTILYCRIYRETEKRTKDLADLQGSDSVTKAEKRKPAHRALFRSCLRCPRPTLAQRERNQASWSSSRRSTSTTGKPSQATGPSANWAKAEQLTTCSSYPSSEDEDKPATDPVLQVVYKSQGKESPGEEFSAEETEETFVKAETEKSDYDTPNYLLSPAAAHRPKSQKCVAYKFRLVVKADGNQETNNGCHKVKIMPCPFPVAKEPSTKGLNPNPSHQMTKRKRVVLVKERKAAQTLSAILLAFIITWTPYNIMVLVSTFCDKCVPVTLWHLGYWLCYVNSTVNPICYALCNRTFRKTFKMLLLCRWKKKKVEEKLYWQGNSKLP
# CHRM4 PAM – potentiates acetylcholine response at human M4 receptor; activation, % at 3 µM; P08173; CHO-K1 hM4/Gqi5, Fluo-8 calcium fluorescence, ACh EC20; 0% = ACh EC20, 100% = maximal ACh; actives 0.4% (n = 360,000);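 active = activation above its plate's cutoff, the mean activation of sample wells plus 3 SD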
# CHRM5 PAM – positive allosteric modulators of human muscarinic M5 receptor | P08912 | CHO-K1 hM5, Fluo-8 calcium, ACh EC20 PAM; 0% = ACh EC20, 100% = ACh EC100 | activation, % at 3 µM | actives 0.3% (n = 360,000);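 active = activation above the run cutoff, the mean activation of all test compounds plus 3 SD, cut at about 18% in these data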
#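 Assay system: CHO-K1 hM5 cells / Incubation: Fluo-8 loading 80 min at 37 °C plus 30 min room temperature / Technique: Fluo-8 calcium dye fluorescence, kinetic read / Repeats: single replicate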
# CHRM5 agonist – CHRM5 agonism in calcium assay. activation, % at 3 µM. actives 0.19% (n = 360,000). AID 624037. CHO-K1 hM5 cells, Fluo-8 calcium fluorescence; 0% DMSO wells, 100% maximal acetylcholine response;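 active = activation above the run's mean over test compounds plus 3 SD, cut at about 23% in these data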;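 also: signal is peak over basal fluorescence ratio across the kinetic read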
# CHRM4 antagonist – blocks acetylcholine activation of human M4 receptor; P08173; CHO-hM4 cells, ACh EC80, Fluo-8 calcium fluorescence; inhibition, % at 3 µM; actives 0.73% (n = 360,000); AID 624125;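 active = inhibition above its plate's cutoff, the mean inhibition of sample wells plus 3 SD, cut at about 27% in these data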;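 also: 0% = acetylcholine EC80 with DMSO and 100% = DMSO without agonist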
# Active calls of the source: *.
SMILES,CHRM4 agonist,M5 antag,CHRM4 PAM,CHRM5 PAM,CHRM5 agonist,CHRM4 antagonist
COc1ccc(C(C)=O)cc1CN1C(=O)C(C)ON=C1c1cccc(C(F)(F)F)c1 (stereo not given),2,-7,2,0,-4,-19
CCOC(=O)c1c(-c2ccc(C)cc2)csc1NC(=O)/C(C#N)=C/c1ccc(O)c(OC)c1,3,-13,1,8,5,2
CC(=O)c1cc2c(cc1NS(=O)(=O)c1cccc(C(=O)O)c1)OCO2,0,-2,-6,1,-1,-5
CSCCC(NC(=O)c1ccco1)C(=O)N(C)CC(=O)Nc1c(Cl)cccc1Cl (stereo not given),2,-3,15,13,4,0
CCCCSc1nc2ccc(Nc3nc(N4CCOCC4)nc(N4CCOCC4)n3)cc2s1,-1,-9,24*,-3,3,16
O=C(Nc1ccccn1)c1ccc2ccccc2c1O,2,-12,-2,19*,11,-2
CCOC(=O)CSC(=S)NC(=O)c1ccc(OC)cc1,1,2,35*,2,3,4
Cc1cccc(C)c1NC(=O)CNC(=O)CNC(=O)c1ccc2c(c1)OCO2,0,8,23*,-1,4,-11
CCN(CC)CC#CCC(O)(c1ccccc1)C1CCCC1 (stereo not given),1,95*,-21,-23,-6,95*
CCc1ccc(NC(=O)CS(=O)CC(=O)NCC2OCCc3ccccc32)cc1 (stereo not given),0,-1,0,3,-5,-5
CC(=O)N(C)c1ccc(NC(=O)Nc2ccc(C)c(C)c2)cc1,19,29*,-11,-19,4,31*
O=S(=O)(Nc1ccc(-c2nc3cccnc3s2)cc1)c1ccccc1F,2,11,5,-12,2,-6
Cc1cc(O)ccc1-c1cccc2nccn12,2,1,-3,-2,2,-6
O=C(CCNS(=O)(=O)c1ccccc1)N1CCCCCC1,1,-8,28*,6,-2,-4
Cc1ccc(CNc2ncnc3cc(Cl)ccc23)cc1,13,35*,-11,-18,2,12
Cc1csc(C(=O)O)c1-c1c(C)csc1C(=O)O,1,16,23*,0,-2,-6
CN(CCN(C)C(C)(C)C)C(=O)C(c1ccccc1)c1ccccc1,1,31*,-55,-35,-20,91*
N#CC1=C(N)OC(c2ccccc2)=C(C#N)C1c1ccc2c(c1)OCO2 (stereo not given),3,6,4,-13,2,4
COc1ccccc1NC(=O)c1cc2c(=O)n(C)c3ccccc3c2n1C,10,15,-22,-17,-3,54*
COc1ccc(-n2c(=S)[nH]c3cc(C(=O)NCc4ccccc4)ccc3c2=O)c(OC)c1,14,4,-10,-10,-1,-24
CCOc1ccc(Cl)cc1S(=O)(=O)N1CCC(C(=O)N2CCCC2)CC1,2,2,-4,-5,-1,-4
COCCN1CCC(CO)C1 (stereo not given),1,20,5,2,1,-4
CC(C)c1ccccc1NC(=O)COC(=O)/C=C/c1cccc([N+](=O)[O-])c1,1,-2,-2,5,0,0
N#CC1C(=O)c2ccccc2C1c1ccccc1 (stereo not given),5,29*,-10,-39,-8,59*
O=C(c1ccc(Cl)cc1)C1CCN(Cc2ccccc2)CC1,1,-8,-14,-12,-23,0
SMILES,CHRM4 agonist,M5 antag,CHRM4 PAM,CHRM5 PAM,CHRM5 agonist,CHRM4 antagonist
O=C(COC(=O)c1cc(S(=O)(=O)N2CCCC2)ccc1O)Nc1ccc(S(=O)(=O)N2CCOCC2)cc1,4,9,37*,4,-4,15
Cn1c(=O)cc(SCC(=O)NCCC2=CCCCC2)c2ccc(Cl)cc21,0,3,1,1,-3,1
CCN(CC)CCCN(C(=O)c1cccs1)c1nc(-c2ccc(OC)cc2)cs1,5,9,-21,-17,-6,20
Nc1[nH]n2c(=O)cc(-c3ccccc3)nc2c1N=Nc1ccc(S(N)(=O)=O)cc1,1,13,18,19*,10,-2
O=C(CNC1CCCCC1)Nc1cccc([N+](=O)[O-])c1,1,5,0,3,0,0
O=C(C[n+]1ccc(Cc2ccccc2)cc1)Nc1ccc([N+](=O)[O-])cc1Cl,1,3,-20,-9,-10,27*
Cc1c(NC(=O)CN2C(=O)NC3(CCCCC3)C2=O)c(=O)n(-c2ccccc2)n1C,1,-3,5,3,3,-3
COc1ccc(CNC(=O)CCNC(=O)C2CCN(S(=O)(=O)c3ccc(OC)cc3)CC2)cc1,0,-1,19*,-7,-1,-15
CC1(C)Cc2ccccc2C(c2cc3ccccc3oc2=O)=N1,1,-3,-2,16,2,0
C(=C\c1ccccc1)/CN1CCN(C(c2cccs2)c2nnnn2Cc2ccccc2)CC1 (stereo not given),8,10,-14,-20,-7,-8
COc1ccc(-c2nc(-c3cccc(C(F)(F)F)c3)no2)cc1OC,1,-5,30*,0,-1,-1
O=c1[nH]c(C2CCN(S(=O)(=O)c3ccccc3)CC2)nc2c1nnn2Cc1ccccc1,2,-5,-27,3,-1,67*
CC1(C(=O)Nc2ccc3c(c2)OCO3)Cc2c(-c3cccc(C(N)=O)c3)ccnc2O1 (stereo not given),1,2,3,0,2,-11
COc1cc(C=C2C(=O)C=CC2=O)ccc1O,0,-2,-4,7,4,31*
O=C1C(=O)N(CCCc2ccccc2)c2ccccc21,1,-9,-5,-2,26*,11
C=CCn1c(=O)c(C(=O)Nc2ccccc2C)c(O)c2ccccc21,0,-17,-4,27*,8,-16
O=C(Nc1ccc(Cl)cc1)Nc1ccccc1CC[N+](=O)[O-],17,29*,-8,-17,8,-7
CCCCC1CCC(c2nc(-c3ccccn3)no2)CC1 (stereo not given),-1,1,18,2,1,-1
